Values after ≈ are worked out from the molar mass of the structure shown.
Assays:
Assay type in all cases: functional
[1] = system: Mycobacterium tuberculosis; test: Antibacterial activity against multi drug resistant Mycobacterium tuberculosis 149/03 isolate
How it was run: (§1)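 MIC against clinical MTB isolates by the macrodilution broth method in Middlebrook broth enriched with 10% ADC. Values are in µg/mL.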

[2] = system: Mycobacterium tuberculosis; test: Antibacterial activity against multi drug resistant Mycobacterium tuberculosis 421/96 isolate; how it was run: as §1
[3] = system: Mycobacterium tuberculosis; test: Antibacterial activity against multi drug resistant Mycobacterium tuberculosis 586/98 isolate; how it was run: as §1
[4] = system: Mycobacterium tuberculosis; test: Antibacterial activity against multi drug resistant Mycobacterium tuberculosis 43/05 isolate; how it was run: as §1
[5] = system: Mycobacterium tuberculosis; test: Antibacterial activity against multi drug resistant Mycobacterium tuberculosis 158/97 isolate; how it was run: as §1
[6] = system: Mycobacterium tuberculosis; test: Antibacterial activity against multi drug resistant Mycobacterium tuberculosis 134/02 isolate; how it was run: as §1
[7] = system: Mycobacterium tuberculosis; test: Antibacterial activity against multi drug resistant Mycobacterium tuberculosis 520/98 isolate; how it was run: as §1
[8] = system: Mycobacterium tuberculosis; test: Antibacterial activity against multi drug resistant Mycobacterium tuberculosis 326/04 isolate; how it was run: as §1
[9] = system: Mycobacterium tuberculosis; test: Antibacterial activity against multi drug resistant Mycobacterium tuberculosis 296/04 isolate; how it was run: as §1
[10] = system: Mycobacterium tuberculosis; test: Antibacterial activity against multi drug resistant Mycobacterium tuberculosis 482/98 isolate; how it was run: as §1
[11] = system: Mycobacterium tuberculosis; test: Antibacterial activity against multi drug resistant Mycobacterium tuberculosis 275/05 isolate; how it was run: as §1

Q: For `Cc1c(CN2CCSCC2)cc(-c2ccc(F)cc2)n1-c1ccccc1F`, which MIC [1] is on record?
A: 2 µg/mL (≈ 5.2 µM)

Q: And the MIC [2]?
A: 2 µg/mL (≈ 5.2 µM)

Q: And the MIC [3]?
A: 2 µg/mL (≈ 5.2 µM)

Q: And the MIC [4]?
A: 0.5 µg/mL (≈ 1.3 µM)

Q: And the MIC [5]?
A: 0.5 µg/mL (≈ 1.3 µM)

Q: What about the MIC [6] of the same molecule?
A: 2 µg/mL (≈ 5.2 µM)

Q: What about the MIC [7] of the same molecule?
A: 2 µg/mL (≈ 5.2 µM)

Q: And the MIC [8]?
A: > 32 µg/mL

Q: What about the MIC [9] of the same molecule?
A: 2 µg/mL (≈ 5.2 µM)

Q: And the MIC [10]?
A: 2 µg/mL (≈ 5.2 µM)

Q: And the MIC [11]?
A: 2 µg/mL (≈ 5.2 µM)

Q: For `Cc1ccc(-c2cc(CN3CCSCC3)c(C)n2-c2ccc(F)cc2)cc1`, which MIC [1] is on record?
A: 0.5 µg/mL (≈ 1.31 µM)

Q: And the MIC [2]?
A: 0.5 µg/mL (≈ 1.31 µM)

Q: And the MIC [3]?
A: 0.5 µg/mL (≈ 1.31 µM)

Q: And the MIC [4]?
A: 0.5 µg/mL (≈ 1.31 µM)

Q: What about the MIC [5] of the same molecule?
A: 0.5 µg/mL (≈ 1.31 µM)

Q: And the MIC [6]?
A: 0.5 µg/mL (≈ 1.31 µM)

Q: And the MIC [7]?
A: 0.5 µg/mL (≈ 1.31 µM)

Q: And the MIC [8]?
A: 32 µg/mL (≈ 84.1 µM)

Q: And the MIC [9]?
A: 0.5 µg/mL (≈ 1.31 µM)

Q: And the MIC [10]?
A: 0.5 µg/mL (≈ 1.31 µM)

Q: What about the MIC [11] of the same molecule?
A: 0.5 µg/mL (≈ 1.31 µM)

Reference: ChEMBL document CHEMBL1145326, “Antimycobacterial agents. Novel diarylpyrrole derivatives of BM212 endowed with high activity toward Mycobacterium tuberculosis and low cytotoxicity” (2006)
